The text below walks through data of PMC8245385 (Clinical Drug Investigation, 2021).

Like-named read-outs stand apart in the source and are kept apart here.

One may read the AUC(0-t) as the area under the concentration-time curve up to a stated or last time point. Read a high AUC(0-t) as high exposure. A word on the Cmax: it is the peak of the concentration-time curve. One may read the Tmax as the time from dosing to the highest level.

Data set [1] in a line: Plasma pharmacokinetics in the doravirine/islatravir drug interaction study. The class given is in vivo, human. The essentials: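 Healthy adults were randomized and blinded. They took oral doravirine 100 mg or placebo QD for 5 days, then islatravir 2.25 mg QD for 14 days, then both for 5 days, with no washout and ≥10 h fasting before dosing on PK days. K2EDTA plasma went to validated LC-MS/MS (islatravir LLOQ 0.10 ng/mL). AUC0–24h used linear-up/log-down; GMRs came from a ln-scale mixed-effects model.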

Data set [2] in a line: Safety and tolerability. The class given is in vivo, human. The conditions noted are these: doravirine 100 mg QD, islatravir 2.25 mg QD, alone or in combination; participants without HIV. The essentials:
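Safety was assessed throughout the study by adverse-event monitoring, physical examinations, vital signs, electrocardiography and laboratory safety tests. Investigators graded clinical adverse events as mild, moderate or severe in intensity. The analysis set was all participants given at least one dose of active study drug or placebo. Dosing was oral with water at the same time each day.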

For data set [3] the following is noted: cited from earlier work.
For data set [4], the system named is CYP enzymes. The conditions noted are these: cited from earlier work.
For data set [5] the following is noted: cited from earlier work. This is another data set of the same source.
For data set [6] the following is noted: cited from earlier work. This is another data set of the same source.
Setting [7] is: single oral doses, participants without HIV.

For `Cn1c(Cn2ccc(C(F)(F)F)c(Oc3cc(Cl)cc(C#N)c3)c2=O)n[nH]c1=O` [Doravirine], the “Doravirine C24h, GMR (90% CI), (doravirine + islatravir)/doravirine” value in data set [1] (doravirine 100 mg QD with vs without islatravir 2.25 mg QD) was 1.12 (0.95–1.32). Besides, in data set [1] (human, plasma, oral, 100 mg), the AUC(0-t) was determined as 34 µM·h, the peak level (Cmax) was 2440 nM, the Tmax turned out to be 2.5 h and the concentration at 24 h was 773 nM. The Tolerability entry in data set [2] is reported as “generally well tolerated”. Also, the Tolerability entry in data set [3] (doses of up to 1,200 mg in clinical studies) is “generally well tolerated”. Further, in data set [4] (in vitro), the “Inhibition or induction of CYP enzymes” value is reported as “not an inhibitor or inducer of CYP enzymes”. In addition, the Apparent terminal half-life in data set [5] (6–1200 mg orally) is 12 to 21 h. Besides, the “Time to attainment of steady state” value in data set [5] (QD dosing, 200 mg orally) is “approximately 5 days”. Also, the “Range of median Tmax previously reported” value in data set [5] is 1 to 4 h. The “Reduction of doravirine exposure on coadministration with rifabutin” value in data set [5] (moderate CYP3A4 inducer) is on record as 50%. Moreover, the “Reduction of doravirine exposure on coadministration with rifampin” value in data set [5] (strong CYP3A4 inducer) is given as 88%.

`C#C[C@]1(COP(=O)(O)OP(=O)(O)OP(=O)(O)O)O[C@@H](n2cnc3c(N)nc(F)nc32)C[C@@H]1O` [islatravir-TP]: in data set [6] (after islatravir administration), the “Time at which peak intracellular islatravir-TP concentrations were attained” value is 6 to 24 h. The “Apparent terminal half-life of islatravir-TP” value in data set [6] (dosed daily to steady state) is given as “exceeded 7 days”. In addition, in data set [6] (oral QD dosing of islatravir), the “Time to steady state of intracellular islatravir-TP” value is not above 28 days. Besides, the “Intracellular half-life of islatravir-TP” value in data set [6] (single oral doses of islatravir) was 118 to 171 h.

As to `C#C[C@]1(CO)O[C@@H](n2cnc3c(N)nc(F)nc32)C[C@@H]1O` [Islatravir, 4'-Ethynyl-2-fluoro-2'-deoxyadenosine], in data set [6] (oral QD dosing), the “Time to steady-state plasma concentrations” value was approximately 14 days. In data set [6] (setting [7]), the Half-life of islatravir is 49 to 61 h and the “Time at which peak plasma concentrations were attained” value is on record as ~ 0.5 h. Also, in data set [1] (human, plasma, oral, 2.25 mg), the AUC(0-t) is 0.254 µM·h, the Cmax amounted to 63.5 nM and the Tmax was determined as 0.52 h. In addition, the Tolerability result in data set [2] was “generally well tolerated”. Also, in data set [3] (treatment-naive people living with HIV-1, oral doses 0.5–30 mg), the Tolerability result is given as “generally well tolerated”. For the same molecule, the “Metabolism by CYP enzymes” value in data set [4] is listed as “not metabolized by CYP enzymes”.
